According to ChEMBL document CHEMBL1155099, “Natural products in parallel synthesis: triazole libraries of nonactic acid” (2008):
Activity calls are given as the source filed them.

Assays:
Format in all cases: functional, organism-based
[1] = tested on: Bacillus anthracis; assay: Antibacterial activity against Bacillus anthracis at 1mM by almar blue dye reduction assay
[2] = tested on: Bacillus cereus; assay: Antibacterial activity against Bacillus cereus at 1 mM by almar blue dye reduction assay
Method in brief: (§1)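 Single-point primary screen at 1 mM using Alamar Blue dye reduction as the growth read-out.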

[3] = tested on: Bacillus subtilis; assay: Antibacterial activity against Bacillus subtilis at 1 mM by almar blue dye reduction assay; method in brief: as §1
[4] = tested on: Staphylococcus aureus; assay: Antibacterial activity against Staphylococcus aureus at 1 mM by almar blue dye reduction assay; method in brief: as §1
[5] = tested on: Escherichia coli; assay: Antibacterial activity against Escherichia coli at 1 mM by almar blue dye reduction assay; method in brief: as §1
[6] = tested on: Pseudomonas aeruginosa; assay: Antibacterial activity against Pseudomonas aeruginosa at 1 mM by almar blue dye reduction assay; method in brief: as §1
[7] = tested on: Candida albicans; assay: Antifungal activity against Candida albicans at 1 mM by almar blue dye reduction assay; method in brief: as §1
[8] = tested on: Cryptococcus neoformans; assay: Antifungal activity against Cryptococcus neoformans at 1 mM by almar blue dye reduction assay; method in brief: as §1
[9] = tested on: Saccharomyces cerevisiae; assay: Antifungal activity against Saccharomyces cerevisiae at 1 mM by almar blue dye reduction assay; method in brief: as §1

Measured: Activity

CCN(CC)C(=O)[C@H](C)[C@H]1CC[C@@H](C[C@@H](C)n2cc(C#CCOc3ccc(OC)cc3)nn2)O1
inactive: all assays above

CCC(=O)OCC#Cc1cn([C@H](C)CC2CCC([C@@H](C)C(=O)NC(C)C)O2)nn1 (single isomer, unassigned)
inactive: all assays above

C[C@H](C[C@@H]1CC[C@H]([C@@H](C)C(=O)N(C)Cc2ccccc2)O1)n1cc(C#Cc2ccccc2)nn1
inactive: all assays above

C[C@H](C[C@@H]1CC[C@H]([C@@H](C)C(=O)N2CCCC2)O1)n1cc(C#CCOc2ccc(C(F)(F)F)cc2)nn1
inactive: all assays above

C[C@H](C[C@@H]1CC[C@H]([C@@H](C)C(=O)N(C)Cc2ccccc2)O1)n1cc(C#CCc2ccccc2)nn1
inactive: all assays above

CC(C)NC(=O)[C@H](C)[C@H]1CC[C@@H](C[C@@H](C)n2cc(C#CCN(C)C)nn2)O1
inactive: all assays above

CC(C)NC(=O)[C@H](C)C1CCC(C[C@@H](C)n2cc(C#CCOC(=O)OCc3ccccc3)nn2)O1 (single isomer, unassigned)
inactive: all assays above

COCC#Cc1cn([C@H](C)C[C@@H]2CC[C@H]([C@@H](C)C(=O)N(C)Cc3ccccc3)O2)nn1
inactive: all assays above

CCCCCC#Cc1cn([C@H](C)C[C@@H]2CC[C@H]([C@@H](C)C(=O)N3CCN(CC4CCCO4)CC3)O2)nn1 (some centres not stated)
inactive: all assays above

CCCCCC#Cc1cn([C@H](C)C[C@@H]2CC[C@H]([C@@H](C)C(=O)N3CCCC3)O2)nn1
inactive: all assays above

CC(C)CC#Cc1cn([C@H](C)C[C@@H]2CC[C@H]([C@@H](C)C(=O)NC(C)C)O2)nn1
inactive: all assays above

C[C@H](C[C@@H]1CC[C@H]([C@@H](C)C(=O)N(C)Cc2ccccc2)O1)n1cc(C#Cc2ccccc2[N+](=O)[O-])nn1
inactive: all assays above

C[C@H](C[C@@H]1CC[C@H]([C@@H](C)C(=O)N2CCCC2)O1)n1cc(C#CCN2CCC(c3ccccc3)CC2)nn1
inactive: all assays above

Cc1cccc(NC(=O)NCC#Cc2cn([C@H](C)CC3CCC([C@@H](C)C(=O)NC(C)C)O3)nn2)c1 (single isomer, unassigned)
inactive: all assays above

C[C@H](C[C@@H]1CC[C@H]([C@@H](C)C(=O)N(C)Cc2ccccc2)O1)n1cc(C#CCOc2ccc(C(F)(F)F)cc2)nn1
inactive: all assays above

C[C@H](C[C@@H]1CC[C@H]([C@@H](C)C(=O)N2CCCC2)O1)n1cc(C#CCN(C)CCc2ccccc2)nn1
inactive: all assays above

COCCNCC#Cc1cn([C@H](C)C[C@@H]2CC[C@H]([C@@H](C)C(=O)NC(C)C)O2)nn1
inactive: all assays above

CC(C)NC(=O)[C@H](C)[C@H]1CC[C@@H](C[C@@H](C)n2cc(C#CCN3CCOCC3)nn2)O1
inactive: all assays above
